Assay results as given in PMC4301073 (ACS Chemical Biology, 2014).
In brackets after ≈: the same amount, converted by molar mass. One block for each molecule: values may come before it.

Key:
[1] = target: T1, HK853 (Thermotoga maritima, UniProt Q9WZV7); assay: High-throughput primary FP screen for displacement of ADP-BODIPY; format: binding; conditions: 20 μM compound
T1 sequence (Q9WZV7 232-489): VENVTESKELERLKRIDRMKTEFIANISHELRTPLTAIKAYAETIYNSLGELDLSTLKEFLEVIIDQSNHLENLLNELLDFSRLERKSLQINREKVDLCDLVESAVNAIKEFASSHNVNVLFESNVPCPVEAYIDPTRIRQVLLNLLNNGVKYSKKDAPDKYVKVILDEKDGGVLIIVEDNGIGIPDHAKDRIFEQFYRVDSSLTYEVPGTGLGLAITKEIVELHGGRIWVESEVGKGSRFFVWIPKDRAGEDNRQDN

[2] = target: T1, HK853; assay: Control FP competition; format: binding
Summary of the method: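 Competition format: 25 μM HK853 plus 10 nM ADP-BODIPY probe with 0–1000 μM competing nucleotide and 5% (v/v) DMSO, in 50 mM Tris-HCl pH 7.8, 200 mM KCl, 5 mM MgCl2. Incubation and FP read as for binding, in triplicate. FP plotted against log molar competitor; IC50 from four-parameter logistic fit.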

[3] = target: T2, VicK (Streptococcus pneumoniae, UniProt Q8DPL8); assay: Inhibition of VicK activity; format: biochemical
T2 sequence (Q8DPL8 36-449 limits assumed): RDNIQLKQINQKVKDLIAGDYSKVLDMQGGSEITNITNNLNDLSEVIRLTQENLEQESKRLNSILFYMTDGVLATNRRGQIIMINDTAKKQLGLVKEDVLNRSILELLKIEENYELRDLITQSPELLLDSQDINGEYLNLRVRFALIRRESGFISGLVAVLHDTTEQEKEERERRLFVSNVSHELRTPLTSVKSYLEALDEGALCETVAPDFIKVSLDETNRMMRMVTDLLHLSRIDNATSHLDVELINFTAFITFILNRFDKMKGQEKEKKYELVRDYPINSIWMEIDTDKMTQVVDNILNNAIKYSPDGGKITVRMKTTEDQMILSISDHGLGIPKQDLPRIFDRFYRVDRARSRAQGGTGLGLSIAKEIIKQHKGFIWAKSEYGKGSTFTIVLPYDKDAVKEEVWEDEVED
Summary of the method: (§1)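 Enzyme (VicK 2 μM; for CheA, 2 μM CheA plus 6 μM CheW) preincubated with test compound 30 min RT, then radioactive ATP mix added. Final: 3 μM ATP [γ-33P] (20 Ci mmol–1), 5% DMSO, 0.1% Triton X-100 in reaction buffer, pH 7.8. Reacted 30 min RT, quenched in SDS loading buffer, run on SDS-PAGE. Radioactive band density normalised to no-inhibitor control; IC50 from four-parameter logistic fit.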

[4] = target: T1, HK853; assay: Inhibition of HK853 autophosphorylation activity; format: biochemical
[5] = target: T3, CheA (Escherichia coli, UniProt P07363); assay: Inhibition of CheA activity; format: biochemical
T3 sequence (P07363 1-654): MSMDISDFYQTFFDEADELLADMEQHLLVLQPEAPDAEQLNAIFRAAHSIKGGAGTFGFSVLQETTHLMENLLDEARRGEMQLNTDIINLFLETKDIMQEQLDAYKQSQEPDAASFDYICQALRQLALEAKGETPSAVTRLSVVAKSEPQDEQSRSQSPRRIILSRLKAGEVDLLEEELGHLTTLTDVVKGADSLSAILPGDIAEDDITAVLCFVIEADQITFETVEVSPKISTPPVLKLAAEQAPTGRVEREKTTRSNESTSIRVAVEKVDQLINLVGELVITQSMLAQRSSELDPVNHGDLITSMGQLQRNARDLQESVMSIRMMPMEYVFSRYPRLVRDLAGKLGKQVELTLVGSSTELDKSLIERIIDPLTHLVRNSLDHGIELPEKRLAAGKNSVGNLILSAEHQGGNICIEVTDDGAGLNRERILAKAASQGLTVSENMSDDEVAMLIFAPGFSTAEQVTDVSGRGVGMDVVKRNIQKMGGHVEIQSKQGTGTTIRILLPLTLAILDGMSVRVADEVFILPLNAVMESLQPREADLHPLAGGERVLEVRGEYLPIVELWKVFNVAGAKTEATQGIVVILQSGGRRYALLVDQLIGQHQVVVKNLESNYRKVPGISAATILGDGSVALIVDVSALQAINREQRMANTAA
Summary of the method: as §1

[6] = test system: E. coli DC2; assay: Broth microdilution antimicrobial testing; format: cell-based, Escherichia coli; conditions: for MIC: Escherichia coli, DC2, 20 h, read-out: MIC values E. coli DC2
Summary of the method: (§2)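 Serial dilutions in Mueller-Hinton Broth 2, inoculated at 5 × 10^5 cfu/mL; wells ≤5% DMSO. Growth, sterility, DMSO and known-antibiotic controls included; inoculum count checked by plating on MHB 2 agar. Incubated 20 h at 37 °C. MIC taken as lowest concentration with no growth visible to unaided eye.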

[7] = test system: B. subtilis 3610; assay: Broth microdilution antimicrobial testing; format: cell-based, Bacillus subtilis; conditions: for MIC: Bacillus subtilis, 3610, 20 h, read-out: MIC values B. subtilis 3610; for MIC values B. subtilis 3610: n = 2
Summary of the method: as §2

[8] = test system: Vero 76 cells; assay: Cytotoxicity testing; format: cell-based, African green monkey; conditions: DMSO control, n = 2
[9] = test system: four HK proteins; conditions: cited from earlier work
[10] = test system: PhoQ; conditions: cited from earlier work

displacement of ADP-BODIPY (1) in primary screening (HTS) [1]: failed to displace ADP-BODIPY (1)
Molecule: C=CCNC1=C2C[C@@H](C)C[C@H](OC)[C@H](O)[C@@H](C)/C=C(\C)[C@H](OC(N)=O)[C@@H](OC)/C=C\C=C(/C)C(=O)NC(=CC1=O)C2=O [17-AAG]

IC50 [2]: 27.7 ± 0.9 µM | IC50 [3]: 4.81 µM | IC50 [4]: 2.57 µM | increased potency over AMP (9) ([4]; from Table 1 IC50 values of HK inhibition): more than 300 fold | IC50 [5]: 21.5 µM
Molecule: Nc1ncnc2c1ncn2[C@@H]1O[C@H](COP(=O)(O)OP(=O)(O)O)[C@@H](O)[C@H]1O [ADP (3), adenosine diphosphate]

IC50 [2]: 23 ± 1.1 µM
Molecule: Nc1ncnc2c1ncn2[C@@H]1O[C@H](COP(=O)(O)OP(=O)(O)OP(=O)(O)O)[C@@H](O)[C@H]1O [ATP (2), adenosine triphosphate]

Molecule: Nc1nc2ccc(OC(F)(F)F)cc2s1 [Compound 12, riluzole]
MIC [6]: 128 µg/mL (≈ 547 µM) | IC50 [3]: 618 µM | MIC [7]: 293 µg/mL (≈ 1250 µM) | IC50 [5]: 1340 µM

Molecule: O=c1cc(-c2ccc(O)c(O)c2)oc2cc(O)cc(O)c12 [Compound 15, luteolin]
MIC [6]: 8 µg/mL (≈ 27.9 µM) | IC50 [3]: 216 µM | MIC [7]: > 128 µg/mL | IC50 [4]: 15.1 µM

Molecule: C[S+](C)[O-] [DMSO, dimethyl sulfoxide]
MIC values E. coli DC2 ([6]; DMSO control, n = 2): 10–20% (v/v) | MIC values B. subtilis 3610 ([7]; DMSO control): 20% (v/v) | CC50 Vero 76 Cells [8]: >0.5% (v/v)

inhibition of HK853 activity in follow-up assays ([4]; Supporting Information Table 1, n=1): slight inhibition
Molecule: O=c1c(-c2ccc(O)cc2)coc2cc(O)cc(O)c12 [Genistein, genistein]

Molecule: N#Cc1c(N)nc2sc(C(=O)Nc3ccc(Br)cc3)c(N)c2c1-c1ccccc1 [TEP, 3,6-diamino-5-cyano-4-phenylthieno[2,3-b]pyridine-2-carboxylic acid (4-bromo-phenyl)-amide]
IC50 values [9]: low micromolar range

IC50 [4]: 463 µM
Molecule: Nc1ncnc2nc[nH]c12 [adenine (10), adenine]

Molecule: CC1(C)S[C@@H]2[C@H](NC(=O)[C@H](N)c3ccccc3)C(=O)N2[C@H]1C(=O)O [ampicillin]
MIC [6]: 0.25 µg/mL (≈ 0.715 µM)

Molecule: O=C(N[C@H](CO)[C@H](O)c1ccc([N+](=O)[O-])cc1)C(Cl)Cl [chloramphenicol]
MIC [6]: 0.5 to 1 µg/mL (≈ 1.55 to 3.09 µM) | MIC [7]: 2 to 4 µg/mL (≈ 6.19 to 12.4 µM)

displacement of ADP-BODIPY (1) in primary screening (HTS) [1]: failed to displace ADP-BODIPY (1)
Molecule: COC1=C2C[C@@H](C)C[C@H](OC)[C@H](O)[C@@H](C)/C=C(\C)[C@H](OC(N)=O)[C@@H](OC)/C=C\C=C(/C)C(=O)NC(=CC1=O)C2=O [geldanamyin]

displacement of ADP-BODIPY (1) in primary screening (HTS) [1]: failed to displace ADP-BODIPY (1)
Molecule: C[C@@H]1C[C@H]2O[C@@H]2/C=C\C=C\C(=O)Cc2c(Cl)c(O)cc(O)c2C(=O)O1 [radicicol]
difference in selectivity between Hsp90 and PhoQ [10]: > 30 fold

MIC [7]: 0.5 µg/mL (≈ 0.345 µM)
Molecule: CN[C@H](CC(C)C)C(=O)N[C@H]1C(=O)N[C@@H](CC(N)=O)C(=O)N[C@H]2C(=O)N[C@H]3C(=O)N[C@H](C(=O)N[C@H](C(=O)O)c4cc(O)cc(O)c4-c4cc3ccc4O)[C@H](O)c3ccc(c(Cl)c3)Oc3cc2cc(c3O[C@@H]2O[C@H](CO)[C@@H](O)[C@H](O)[C@H]2O[C@H]2C[C@](C)(N)[C@H](O)[C@H](C)O2)Oc2ccc(cc2Cl)[C@H]1O [vancomycin]

MIC values B. subtilis 3610 ([7]; 20 h at 37 °C, lowest concentration that inhibited visible growth): ≤0.06–0.5 μg mL^–1
Molecule: penicillin
